Legend:
Neprilysin = molecular target: T1, Neprilysin (Oryctolagus cuniculus, UniProt P08049); assay: Inhibitory concentration was evaluated by Inhibiting 50% of Neutral endopeptidase enzyme (NEP) activity using 20 nM [3H]D-Ala2-Leu-enkephalin as substrate
T1 sequence (P08049 whole entry): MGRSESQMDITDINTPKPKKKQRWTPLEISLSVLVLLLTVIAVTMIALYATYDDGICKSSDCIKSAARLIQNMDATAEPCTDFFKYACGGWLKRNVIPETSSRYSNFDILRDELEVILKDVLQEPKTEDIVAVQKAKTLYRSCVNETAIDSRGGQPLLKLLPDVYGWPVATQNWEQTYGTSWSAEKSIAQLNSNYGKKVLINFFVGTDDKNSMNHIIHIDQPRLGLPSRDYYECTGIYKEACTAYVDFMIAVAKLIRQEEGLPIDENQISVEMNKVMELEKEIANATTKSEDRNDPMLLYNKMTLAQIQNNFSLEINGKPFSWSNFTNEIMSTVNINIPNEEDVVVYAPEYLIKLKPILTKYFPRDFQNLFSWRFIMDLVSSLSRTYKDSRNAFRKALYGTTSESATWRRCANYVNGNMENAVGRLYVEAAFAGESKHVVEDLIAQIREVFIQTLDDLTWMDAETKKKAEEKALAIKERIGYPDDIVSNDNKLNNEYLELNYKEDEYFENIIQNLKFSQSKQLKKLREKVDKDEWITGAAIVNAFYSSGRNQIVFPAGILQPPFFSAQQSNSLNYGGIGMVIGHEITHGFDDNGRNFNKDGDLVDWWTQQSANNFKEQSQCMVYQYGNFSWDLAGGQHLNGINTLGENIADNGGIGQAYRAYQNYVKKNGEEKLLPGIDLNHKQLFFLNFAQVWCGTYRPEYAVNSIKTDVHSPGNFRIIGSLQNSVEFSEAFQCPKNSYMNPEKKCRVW
In short: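 NEP purified to homogeneity from rabbit kidney, final 1 pmol/100 μL. Preincubated 15 min at 25 °C with or without increasing inhibitor concentrations in 50 mM Tris-HCl pH 7.4. [3H]-D-Ala2-Leu-enkephalin added to a final 20 nM. Stopped after 30 min with 0.5 M HCl. Tritiated metabolites separated on polystyrene beads. IC50 by log probit of five concentrations, mean ± SEM of three independent experiments.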

[1] = molecular target: T2, Angiotensin-converting enzyme (Homo sapiens, UniProt P12821); assay: Inhibitory concentration was evaluated by inhibiting 50% of Angiotensin I Converting Enzyme activity using 50 uM N-Cbz-Phe-His-Leu as substrate
In short: (§1)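 Recombinant human ACE preincubated 15 min at 37 °C with various inhibitor concentrations in 50 mM Tris-HCl pH 7.4. N-Cbz-Phe-His-Leu then added to a final 0.05 mM. Reaction ran 15 min and was stopped with 2 M NaOH. His-Leu measured fluorimetrically (ex 365, em 495 nm) against a His-Leu calibration curve. IC50 by log probit of five concentrations, mean ± SEM of three independent experiments.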

[2] = molecular target: T2, Angiotensin-converting enzyme; assay: Inhibitory concentration was evaluated by Inhibiting 50% of Angiotensin I converting enzyme activity using 50 uM N-Cbz-Phe-His-Leu as substrate
[3] = molecular target: T2, Angiotensin-converting enzyme; assay: Inhibitory concentration was evaluated by inhibiting 50% of Angiotensin I Converting Enzyme activity using 50 micro M N-Cbz-Phe-His-Leu as substrate; in short: as §1

T2 sequence (P12821 whole entry): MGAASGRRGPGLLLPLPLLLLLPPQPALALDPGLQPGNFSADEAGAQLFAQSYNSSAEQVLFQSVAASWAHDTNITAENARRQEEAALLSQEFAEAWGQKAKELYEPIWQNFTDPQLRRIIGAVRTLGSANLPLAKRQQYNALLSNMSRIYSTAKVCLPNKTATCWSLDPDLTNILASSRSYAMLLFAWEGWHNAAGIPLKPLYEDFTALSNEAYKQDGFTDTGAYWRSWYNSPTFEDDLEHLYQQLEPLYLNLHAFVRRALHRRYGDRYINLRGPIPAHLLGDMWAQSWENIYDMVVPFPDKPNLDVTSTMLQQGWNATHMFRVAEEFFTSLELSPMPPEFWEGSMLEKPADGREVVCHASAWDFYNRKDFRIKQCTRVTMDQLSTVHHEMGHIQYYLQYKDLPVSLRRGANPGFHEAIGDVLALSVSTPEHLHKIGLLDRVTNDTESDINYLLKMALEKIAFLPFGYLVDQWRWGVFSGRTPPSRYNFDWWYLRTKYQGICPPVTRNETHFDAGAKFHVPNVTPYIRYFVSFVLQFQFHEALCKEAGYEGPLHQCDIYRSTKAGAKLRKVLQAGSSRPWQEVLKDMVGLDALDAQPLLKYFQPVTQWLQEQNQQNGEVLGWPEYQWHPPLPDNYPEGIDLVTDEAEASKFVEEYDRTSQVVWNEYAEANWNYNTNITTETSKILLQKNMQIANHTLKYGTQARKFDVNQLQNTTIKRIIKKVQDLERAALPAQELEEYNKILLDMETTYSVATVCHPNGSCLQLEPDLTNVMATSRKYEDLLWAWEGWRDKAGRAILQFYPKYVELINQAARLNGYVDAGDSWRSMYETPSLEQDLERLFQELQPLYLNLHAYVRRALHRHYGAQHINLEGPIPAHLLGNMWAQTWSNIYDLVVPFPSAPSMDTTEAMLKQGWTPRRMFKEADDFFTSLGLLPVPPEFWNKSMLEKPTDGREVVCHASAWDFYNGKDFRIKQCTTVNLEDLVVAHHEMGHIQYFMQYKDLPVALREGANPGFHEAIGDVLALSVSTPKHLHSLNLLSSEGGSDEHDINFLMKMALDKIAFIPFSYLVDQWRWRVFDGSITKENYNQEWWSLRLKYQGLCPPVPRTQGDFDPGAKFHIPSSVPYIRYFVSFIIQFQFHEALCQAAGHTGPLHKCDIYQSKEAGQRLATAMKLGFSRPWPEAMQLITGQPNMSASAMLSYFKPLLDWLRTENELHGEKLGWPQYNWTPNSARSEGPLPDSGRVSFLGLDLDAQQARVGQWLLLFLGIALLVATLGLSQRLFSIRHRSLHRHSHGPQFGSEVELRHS

| SMILES | IC50 (Neprilysin) | IC50 [1] | IC50 [2] | IC50 [3] |
| --- | --- | --- | --- | --- |
| CC(C)CC(S)C(Cc1ccccc1)C(=O)NC(Cc1ccc(O)cc1)C(=O)O (stereo not given) | 26 nM | 710 nM | – | – |
| CC(C)C(C(=O)NC(Cc1ccc(O)cc1)C(=O)O)C(S)CCc1ccccc1 (stereo not given) | 53 nM | 4500 nM | – | – |
| CCC(C)C(NC(=O)C(Cc1ccccc1)C(C)S)C(=O)NC(Cc1ccc(O)cc1)C(=O)O (stereo not given) | 380 nM | – | 300 nM | – |
| CC(C)CC(S)CC(=O)NC(Cc1ccccc1)C(=O)O (stereo not given) | 37 nM | 10000 nM | – | – |
| CC(C)CC(S)[C@H](Cc1ccccc1)C(=O)N[C@@H](C)C(=O)O (stereo not given in full) | 40 nM | 4000 nM | – | – |
| CCCCC(NC(=O)C(Cc1ccccc1)C(C)S)C(=O)NC(Cc1ccc(O)cc1)C(=O)O (stereo not given) | 50 nM | – | 6100 nM | – |
| CC(C)C[C@@H](S)[C@H](Cc1ccccc1)C(=O)N[C@@H](C)C(=O)O | 20 nM | 5000 nM | – | – |
| O=C(O)C(Cc1ccc(O)cc1)NC(=O)C(Cc1ccccc1)C(S)CCc1ccccc1 (stereo not given) | 180 nM | 1600 nM | – | – |
| CC(C)C(NC(=O)C(Cc1ccccc1)C(C)S)C(=O)NC(Cc1ccc(O)cc1)C(=O)O (stereo not given) | 320 nM | – | 1300 nM | – |
| CC(C)C[C@H](S)[C@H](Cc1ccccc1)C(=O)N[C@@H](C)C(=O)O | 35 nM | 10000 nM | – | – |
| CC(C)C[C@H](S)[C@@H](Cc1ccccc1)C(=O)N[C@@H](C)C(=O)O | 3.6 nM | – | – | 16100 nM |
| CC(S)C(Cc1ccccc1)C(=O)NCC(=O)O (stereo not given) | 50 nM | – | 11000 nM | – |
| CC(C)CC(S)CC(=O)NC(Cc1ccccc1)C(=O)NC(Cc1ccc(O)cc1)C(=O)O (stereo not given) | 50 nM | – | 2800 nM | – |
| CC(NC(=O)C(Cc1ccccc1)C(S)CCc1ccccc1)C(=O)O (stereo not given) | 44 nM | 4000 nM | – | – |
| CC(C)CC(S)C(Cc1ccccc1)C(=O)NC(C)C(=O)O (stereo not given) | 14 nM | 12000 nM | – | – |

From ChEMBL document CHEMBL1126948, “Exploration of neutral endopeptidase active site by a series of new thiol-containing inhibitors” (J Med Chem, 1993)
